# Source: ChEMBL document CHEMBL1275311, “Synthesis and vasodilation activity of some novel bis(3-pyridinecarbonitrile) derivatives” (Eur J Med Chem, 2010)
# System: Thoracic aorta
# Experiment: Vasodilatory activity in Wistar rat thoracic aorta assessed as reduction of norepinephrine hydrochloride-induced vasoconstriction
# Format: functional, tissue-based
# Procedure, shortened: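 Isolated rat aorta preparation with contractile response recorded. Compounds were dissolved in DMSO, with vehicle-only controls run at the same DMSO concentrations. Relaxation was plotted against compound concentration (mM) to give concentration–response curves, and IC50 was calculated by the best-fit line technique.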
row,Structure (SMILES),IC50 [µM]
1,COc1nc(-c2ccccc2)cc(-c2ccccc2OCCOc2ccccc2-c2cc(-c3ccccc3)nc(OC)c2C#N)c1C#N,1050
2,CCOc1nc(-c2ccccc2)cc(-c2ccccc2OCCOc2ccccc2-c2cc(-c3ccccc3)nc(OCC)c2C#N)c1C#N,862
3,COc1ccc(-c2cc(-c3ccccc3OCCOc3ccccc3-c3cc(-c4ccc(OC)cc4)nc(OC)c3C#N)c(C#N)c(OC)n2)cc1,890
4,CCOc1nc(-c2ccc(O)cc2)cc(-c2ccccc2OCCOc2ccccc2-c2cc(-c3ccc(O)cc3)nc(OCC)c2C#N)c1C#N,970
5,COc1nc(-c2cccs2)cc(-c2ccccc2OCCOc2ccccc2-c2cc(-c3cccs3)nc(OC)c2C#N)c1C#N,1270
6,CCOc1nc(-c2cccs2)cc(-c2ccccc2OCCOc2ccccc2-c2cc(-c3cccs3)nc(OCC)c2C#N)c1C#N,865

# Stronger by IC50, values ahead:
row,IC50 [µM],Structure (SMILES)
1,795,COc1nc(-c2ccc(C)cc2)cc(-c2ccccc2OCCOc2ccccc2-c2cc(-c3ccc(C)cc3)nc(OC)c2C#N)c1C#N
2,696,CCOc1nc(-c2ccc(OC)cc2)cc(-c2ccccc2OCCOc2ccccc2-c2cc(-c3ccc(OC)cc3)nc(OCC)c2C#N)c1C#N
3,665,COc1nc(-c2ccc(Cl)cc2)cc(-c2ccccc2OCCOc2ccccc2-c2cc(-c3ccc(Cl)cc3)nc(OC)c2C#N)c1C#N
4,622,CCOc1nc(-c2ccc(Cl)cc2)cc(-c2ccccc2OCCOc2ccccc2-c2cc(-c3ccc(Cl)cc3)nc(OCC)c2C#N)c1C#N
5,517,COc1nc(-c2ccc(F)cc2)cc(-c2ccccc2OCCOc2ccccc2-c2cc(-c3ccc(F)cc3)nc(OC)c2C#N)c1C#N
6,470,CCOc1nc(-c2ccc(F)cc2)cc(-c2ccccc2OCCOc2ccccc2-c2cc(-c3ccc(F)cc3)nc(OCC)c2C#N)c1C#N
